RanGTP-Imp inh: disruptors of Ran-importin-beta complex formation – biochemical, FRET, CFP-Ran, YFP-importin-beta, homogeneous, primary screen | AID 2216 | inhibition, % (no concentration beside the values) | 300,000 tested, 1.1% active | cell-free CFP-Ran/YFP-importin-beta FRET ratio;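 active means more than half of the replicate wells show a fall in the fluorescence ratio signal beyond about 16%, limit read from the data, passing the limit was not always enough; inconclusive means exactly half of the replicate wells pass the set limit; inactive means fewer than half of replicates pass the limit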;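 further: 0% = DMSO wells and 100% = Ran loaded with GDP instead of GTP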
MEX-5 binding: C. elegans MEX-5 TCR-2 RNA binding activity; MEX-5/FITC-TCR2 RNA binding, fluorescence polarization; active compounds read low; Q9XUB2; activity score (negative = inhibition of binding), % at 10 µM; 300,000 tested, 0.38% active; AID 1832;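 active means inhibition past about -25% in most replicates, and total fluorescence under double the plate's negative control median, limit read from the data; inconclusive means replicates evenly split on the limit, or fluorescence at least double controls; inactive means too little inhibition in most replicates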;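 further: 0% = DMSO and -100% = 5 µM competing unlabeled TCR2 RNA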
Runt-SMMHC FRET: inhibitors of human RUNX1 Runt domain binding to CBFb-SMMHC; Q01196+Q13951; Cerulean-Runt/Venus-CBFb-SMMHC FRET ratio 530/480, 1 h; inhibition, % at 20 µM; 220,000 tested, 0.74% active; AID 1434;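 active means mean inhibition across duplicate retests at 20 µM reaching about 50%, limit read from the data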;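 further: 0% = DMSO wells and 100% = wells with excess untagged CBFb-SMMHC; inhibitors lower the FRET ratio by blocking Runt binding to CBFb-SMMHC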
Target sequence (Q01196 whole entry, looked up, the tested form may be a part): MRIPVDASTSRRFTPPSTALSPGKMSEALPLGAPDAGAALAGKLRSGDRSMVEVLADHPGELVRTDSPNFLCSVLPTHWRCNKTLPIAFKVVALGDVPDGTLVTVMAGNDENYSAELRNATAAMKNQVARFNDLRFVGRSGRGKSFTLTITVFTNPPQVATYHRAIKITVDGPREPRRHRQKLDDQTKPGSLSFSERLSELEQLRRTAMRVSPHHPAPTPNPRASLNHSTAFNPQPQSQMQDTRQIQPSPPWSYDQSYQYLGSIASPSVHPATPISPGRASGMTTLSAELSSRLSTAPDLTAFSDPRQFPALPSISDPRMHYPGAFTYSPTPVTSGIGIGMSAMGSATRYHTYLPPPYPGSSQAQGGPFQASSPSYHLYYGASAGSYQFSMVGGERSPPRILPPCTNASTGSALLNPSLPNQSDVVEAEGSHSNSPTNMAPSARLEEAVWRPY
Target sequence (Q13951 whole entry, looked up, the tested form may be a part): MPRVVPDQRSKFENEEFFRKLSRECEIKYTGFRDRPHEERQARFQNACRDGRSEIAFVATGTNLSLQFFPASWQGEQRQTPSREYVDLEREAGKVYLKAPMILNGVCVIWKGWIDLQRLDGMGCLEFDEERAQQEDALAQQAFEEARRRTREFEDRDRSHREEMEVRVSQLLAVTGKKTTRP
LANA-H2B inh: blocks KSHV LANA binding to histone H2A/H2B; Q9QR71; cell-free LANA-H2A/H2B peptide, fluorescence polarization; inhibition, % (no concentration beside the values); 320,000 tested, 0.6% active; AID 2629; in the data active means inhibition mostly above about 10%, no sharp cut-off; inactive means mostly below about 6.7%
Runt-CBFb FRET: inhibitors of human RUNX1 Runt domain binding to CBFb. Q01196+Q13951. Cerulean-Runt/Venus-CBFb FRET ratio 530/480, 1 h. inhibition, % at 20 µM. 220,000 tested, 0.46% active. AID 1496;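 active means inhibition over about 50% at 20 µM in the single-dose screen, limit read from the data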;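 further: 0% = DMSO wells and 100% = excess unlabeled CBFb competitor control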
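Measured by: fluorescence energy transfer, 422 nm excitation, 530/480 nm emission; test system: Cerulean-tagged RUNX1 Runt domain (FRET donor) fusion protein; buffer or medium: Tris pH 7.5 buffer with BSA; compound: one dose, 20 µM compound, 1% DMSO; times: two 1 h room-temperature incubations shielded from light; benchmarks: unlabeled CBFb 5 µM, positive control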
EBV gp42 block: inhibitors of Epstein-Barr virus glycoprotein 42; Q1HVG2; Fluorescence polarization binding assay, mP read-out; inhibition, % (tested at 21.74 µM); 220,000 tested, 0.42% active; AID 1085; in the data active means inhibition above about 50%
* hit, by the source's call; i = inactive; ? = inconclusive; · = not tested or not shown; + = active, no number. The list is not random: actives were taken first. Their share in the collection is about 2.4%.

SMILES	RanGTP-Imp inh	MEX-5 binding	Runt-SMMHC FRET	LANA-H2B inh	Runt-CBFb FRET	EBV gp42 block
Cc1noc(C(=O)NCC2CCCO2)c1Cl (configuration not stated)	23*	0	·	1	·	·
C=CCOc1ccccc1C1C2=C(CC(C)(C)CC2=O)Nc2c1c(=O)n(C)c(=O)n2C (configuration not stated)	2	-1	46	0	24	3
COc1ccc([N+](=O)[O-])cc1NC(=O)C(C)OC(=O)CSC(C)C(=O)Nc1cc(C)on1 (configuration not stated)	-2	1	·	-1	·	·
Cc1cccc(N2CCN(C(=O)CCC(=O)N3CCOc4ccc(Cl)cc43)CC2C)c1 (configuration not stated)	-2	-3	·	-1	·	·
Cc1cc(C)c2c(N)c(C(=O)c3ccc(Cl)cc3)sc2n1	3	1	-60	4	-27	-18
O=C(CCN1CCN(Cc2ccccc2)CC1)NNC(=O)Nc1cccc(Cl)c1	3	1	·	1	·	·
Cc1c(O)ccc2c(CN3CCN(Cc4ccccc4)CC3)cc(=O)oc12	54*	-3	·	4	·	·
COc1cc(Nc2c3ccccc3nc3ccccc23)cc(OC)c1OC	?	0	·	-6	·	·
CC(C)OP(=O)(c1ccc(N(C)C)cc1)C(Nc1ccccc1)c1ccccc1 (configuration not stated)	-3	2	-1	0	-3	-15
CCc1cc(=O)oc2c(C)c(O)c(CN3CCCCC3)cc12	53*	-1	78*	0	73*	0
Cc1ccc(C)c(NS(=O)(=O)c2cc(C(=O)NCCC3=CCCCC3)ccc2C)c1	0	2	55	-4	-2	-11
COc1ccc(C(=O)NNC2=CC(=O)CC(C)(C)C2)cc1OC	26*	-11	2	-5	4	-17
C/C(N)=C(/C#N)C(=O)CSc1ncnc2ccccc12	0	-39*	5	3	-1	-9
Oc1ccc(/C=N/NC(=S)Nc2cccnc2)cc1O	0	-45*	9	-2	10	4
O=C(Nc1ccccc1Cl)C1CCCN(S(=O)(=O)c2ccc(F)cc2)C1 (configuration not stated)	4	0	1	8.8*	-2	3
O=S(=O)([N-]c1nc2ccccc2nc1-[n+]1ccc(CCCc2ccccc2)cc1)c1cccs1	7	-29*	-4	-3	-5	36
COc1ccc2c(c1)c(C(=O)CN1CCN(C(=O)c3ccco3)CC1)c(C)n2C	19*	-4	-38	-3	-3	-3
c1ccc2c(NCCc3c[nH]c4ccccc34)c3ccccc3nc2c1	91*	-6	·	-2	·	·
Cc1ccccc1-n1nc(C)c(N=O)c1N	-4	1	-1	30*	10	-11
CCOC(=O)C1(Cc2cccc(Cl)c2)CCCN(C(=O)CN2C(=O)CSC2=O)C1 (configuration not stated)	3	0	·	6	·	·
CCCc1cc(C(=O)N/N=C/c2cccn2C)cs1	-1	3	·	-5	·	·
Nc1ccc(-c2nc3ccc([N+](=O)[O-])cc3[nH]2)cc1	-4	1	2	1	-5	-4
O=C(c1cc2c(ccc3ccccc32)oc1=O)N1CCCC1	0	2	12	-3	5	11
N=c1c(S(=O)(=O)c2ccc(Cl)cc2)cc2c(=O)n3ccccc3nc2n1Cc1ccco1	96*	-9	·	4	·	·
N=C1C(c2nc3ccccc3[nH]2)=C(O)CN1c1ccc(CC(=O)O)cc1	0	-85*	8	-7	6	-10
SMILES	RanGTP-Imp inh	MEX-5 binding	Runt-SMMHC FRET	LANA-H2B inh	Runt-CBFb FRET	EBV gp42 block
O=S(=O)(c1cccc(-c2csc(-c3cccnc3)n2)c1)N1CCCCC1	3	1	-5	-1	-10	6
Nc1cccc2c1C(=O)N(C(=O)c1ccco1)C2=O	26*	-2	84*	3	-45	8
COc1cc(/C=N\NC(=O)c2ccc(-c3ccccc3)cc2)ccc1OCC(N)=O	-1	-1	·	1	·	·
Nc1cccc2c1C(=O)N(C(=O)c1cccc(S(=O)(=O)N3CCCCCC3)c1)C2=O	19*	-1	62*	-3	12	-3
CCOC(=O)C1CCCN(C(=O)c2cc(COc3ccc(C)nc3)on2)C1 (configuration not stated)	3	1	·	18*	·	·
Cc1cccc(C(=O)Nc2nnc(S(=O)(=O)N3CCC(C)CC3)s2)c1	1	1	·	3	·	·
CC1(C)CC(=O)C2=C(C1)OC1=C(C(=O)CC(C)(C)C1)C2c1ccc(O)cc1O	93*	?	42	-5	6	117*
Cc1oc2cc(OC(=O)c3ccco3)ccc2c(=O)c1-c1nc2ccccc2n1C	4	-1	3	-4	0	4
O=C1C(=Cc2cccn2-c2ccc(O)cc2)C(=O)c2ccccc21	-34	0	-32	1	-12	82*
O=C(CN1C(=O)C2CC=C(Cl)CC2C1=O)NCc1ccccc1 (configuration not stated)	-5	-27*	-62	0	-22	20
COc1ccc(F)cc1S(=O)(=O)Nc1cc2c3c(c1)CCN3C(=O)CC2	2	1	·	1	·	·
CC1CCCN(Cc2c(O)ccc3c2O/C(=C\c2ccco2)C3=O)C1 (configuration not stated)	-50	?	-60	6	5	49
CCOC(=O)N/N=C/c1ccc(N(CC)CC)cc1O	3	-5	1	3	2	-12
CCNc1nc(SCC(N)=O)nc2sc3c(c12)CCN(C)C3	48*	3	·	·	·	·
Cc1ccc(C2CC(c3ccc(Br)cc3)=NN2C(=O)CSC2=NN3CCCC(=O)N=C3S2)cc1 (configuration not stated)	2	2	·	-1	·	·
CC(C)Cn1c(=S)[nH]c2ccccc2c1=O	-1	-1	21	1	1	0
Cn1c(=O)c2c(ncn2CC(=O)OCC(=O)Nc2sccc2C(N)=O)n(C)c1=O	0	2	·	3	·	·
CCN1CCN(c2nc3c(C)cccn3c(=O)c2/C=C(\C#N)C(=O)NC)CC1	-58	-1	·	-3	·	·
O=C(NCc1ccccn1)c1cc2c(ccc3ccccc32)oc1=O	37*	1	·	10	104*	9
CCOC(=O)c1sc(Nc2nc3c(OC)cccc3s2)cc1C	10	1	92*	-4	41	-13
Cc1ccc2cc(C#N)c(N3CCCN(S(=O)(=O)c4ccccc4)CC3)nc2c1	?	-4	1	0	1	-23

High-throughput results: PubChem, several laboratories
